Measurements taken from ChEMBL document CHEMBL4765270, “Piperidine propionamide as a scaffold for potent sigma-1 receptor antagonists and mu opioid receptor agonists for treating neuropathic pain” (Eur J Med Chem, 2020).
Active and inactive are the calls of the source. No cut-off for these calls is given here.

How the values were obtained:
[1] = molecular target: Sigma non-opioid intracellular receptor 1 (Cavia porcellus, UniProt Q60492); assay: Displacement of [3H]-(+)-pnetazocin from sigma1 receptor in guinea pig brain membrane incubated for 150 mins by liquid scintillation counting method; format: cell membranes
Sigma non-opioid intracellular receptor 1, sequence (Q60492 whole entry): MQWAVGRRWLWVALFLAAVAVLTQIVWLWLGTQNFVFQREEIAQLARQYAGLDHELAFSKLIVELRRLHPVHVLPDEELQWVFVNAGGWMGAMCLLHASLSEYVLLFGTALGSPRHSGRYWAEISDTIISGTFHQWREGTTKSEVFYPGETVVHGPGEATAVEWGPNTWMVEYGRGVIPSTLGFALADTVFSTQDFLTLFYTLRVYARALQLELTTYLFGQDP

Homo sapiens [2] = species: Homo sapiens; assay: Inhibition of NMDA receptor (unknown origin) at 1 uM relative to control
Mus musculus [3] = assay: Antiallodynic activity against formalin-induced nociceptive behavior in ICR mouse assessed as licking/biting time at 25 mg/kg, sc pre-treated for 30 mins followed by formalin-stimulation and measured up to 15 to 30 mins; format: functional; details: time min <=45
Outline: (§1)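 Male/female unspecified ICR mice (n=10 per group) given test compound s.c. or vehicle 30% PEG 400 (4 mL/kg) 30 min before intraplantar injection of 100 µL 5% formalin (1.85% formaldehyde) into right hind paw; time spent licking/biting recorded 0-5 min (phase I) and 15-45 min (phase II); antinociception % = (LT vehicle − LT drug)/LT vehicle × 100; mean ± SEM.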

Rattus norvegicus [4] = assay: Antinociceptive activity in CCI-induced sc dosed Sprague-Dawley rat model of neuropathic pain assessed as paw withdrawal latency after 15 days; format: functional; details: 360 h, time 15 day
[5] = Toxicity in sc dosed ICR mouse assessed as mortality after 24 hrs; format: organism-based; details: in vivo
Mus musculus [6] = assay: Antiallodynic activity against formalin-induced nociceptive behavior in ICR mouse assessed as licking/biting time at 50 mg/kg, sc pre-treated for 30 mins followed by formalin-stimulation and measured up to 15 to 30 mins; format: functional; details: time min <=45; outline: as §1
Homo sapiens [7] = species: Homo sapiens; assay: Inhibition of sigma 2 receptor (unknown origin) at 1 uM relative to control
Homo sapiens [8] = species: Homo sapiens; assay: Inhibition of adrenergic alpha1 receptor (unknown origin) at 1 uM relative to control
Mus musculus [9] = assay: Antiallodynic activity against formalin-induced nociceptive behavior in ICR mouse assessed as licking/biting time at 50 mg/kg, sc pre-treated for 30 mins followed by formalin-stimulation and measured up to 5 mins; format: functional; details: time min <=35; outline: as §1
[10] = molecular target: Sodium-dependent serotonin transporter (Homo sapiens) (UniProt P31645); assay: Inhibition of 5-HT transporter (unknown origin) at 1 uM relative to control
Sodium-dependent serotonin transporter (Homo sapiens), sequence (P31645 whole entry, looked up): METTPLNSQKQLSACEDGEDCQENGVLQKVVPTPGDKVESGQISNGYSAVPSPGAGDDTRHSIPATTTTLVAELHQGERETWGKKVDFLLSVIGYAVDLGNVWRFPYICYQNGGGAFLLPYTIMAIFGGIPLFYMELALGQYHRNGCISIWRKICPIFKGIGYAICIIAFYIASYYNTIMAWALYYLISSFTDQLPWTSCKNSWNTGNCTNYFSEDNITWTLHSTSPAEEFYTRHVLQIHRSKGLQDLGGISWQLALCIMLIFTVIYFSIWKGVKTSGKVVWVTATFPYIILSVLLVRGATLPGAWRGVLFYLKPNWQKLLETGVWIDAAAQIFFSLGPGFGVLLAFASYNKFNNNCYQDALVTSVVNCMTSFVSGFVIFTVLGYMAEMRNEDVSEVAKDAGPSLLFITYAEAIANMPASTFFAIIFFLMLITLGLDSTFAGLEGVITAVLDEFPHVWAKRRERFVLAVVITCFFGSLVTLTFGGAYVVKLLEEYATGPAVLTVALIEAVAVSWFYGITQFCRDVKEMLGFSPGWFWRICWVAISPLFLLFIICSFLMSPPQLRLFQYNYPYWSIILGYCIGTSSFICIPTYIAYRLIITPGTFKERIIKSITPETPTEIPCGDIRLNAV

[11] = molecular target: Histamine H3 receptor (Homo sapiens) (UniProt Q9Y5N1); assay: Inhibition of histamine H3 receptor (unknown origin) at 1 uM relative to control
Histamine H3 receptor (Homo sapiens), sequence (Q9Y5N1 whole entry): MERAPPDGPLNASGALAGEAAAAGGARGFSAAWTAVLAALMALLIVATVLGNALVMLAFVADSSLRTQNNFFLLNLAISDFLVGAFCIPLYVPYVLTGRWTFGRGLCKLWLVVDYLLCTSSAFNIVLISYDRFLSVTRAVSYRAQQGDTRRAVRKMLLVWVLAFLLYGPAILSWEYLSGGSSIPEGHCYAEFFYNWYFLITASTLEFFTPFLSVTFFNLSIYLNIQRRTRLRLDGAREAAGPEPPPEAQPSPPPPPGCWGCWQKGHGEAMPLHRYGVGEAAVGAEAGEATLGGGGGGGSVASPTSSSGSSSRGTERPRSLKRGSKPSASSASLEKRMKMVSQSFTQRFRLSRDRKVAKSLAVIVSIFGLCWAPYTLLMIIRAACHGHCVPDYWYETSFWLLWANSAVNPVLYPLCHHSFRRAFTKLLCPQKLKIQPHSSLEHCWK

[12] = molecular target: Cannabinoid receptor 1 (Homo sapiens) (UniProt P21554); assay: Inhibition of CB1 receptor (unknown origin) at 1 uM relative to control
Cannabinoid receptor 1 (Homo sapiens), sequence (P21554 whole entry): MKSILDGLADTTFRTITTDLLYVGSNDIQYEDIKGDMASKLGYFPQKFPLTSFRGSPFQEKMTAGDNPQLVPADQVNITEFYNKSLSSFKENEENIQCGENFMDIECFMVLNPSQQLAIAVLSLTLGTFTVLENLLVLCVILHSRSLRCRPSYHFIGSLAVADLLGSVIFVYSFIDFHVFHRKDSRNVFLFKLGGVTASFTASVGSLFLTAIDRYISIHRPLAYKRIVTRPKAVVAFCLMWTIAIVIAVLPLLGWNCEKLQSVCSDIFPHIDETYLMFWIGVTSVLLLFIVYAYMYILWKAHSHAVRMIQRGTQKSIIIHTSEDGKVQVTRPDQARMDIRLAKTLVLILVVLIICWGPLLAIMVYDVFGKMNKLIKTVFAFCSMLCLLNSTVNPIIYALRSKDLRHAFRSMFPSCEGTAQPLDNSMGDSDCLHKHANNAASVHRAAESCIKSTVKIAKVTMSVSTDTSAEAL

Mus musculus [13] = assay: Antiallodynic activity against formalin-induced nociceptive behavior in ICR mouse assessed as licking/biting time at 12.5 mg/kg, sc pre-treated for 30 mins followed by formalin-stimulation and measured up to 15 to 30 mins; format: functional; details: time min <=45; outline: as §1
Homo sapiens [14] = species: Homo sapiens; assay: Inhibition of adrenergic alpha2 receptor (unknown origin) at 1 uM relative to control
Mus musculus [15] = assay: Antiallodynic activity against formalin-induced nociceptive behavior in ICR mouse assessed as licking/biting time at 100 mg/kg, sc pre-treated for 30 mins followed by formalin-stimulation and measured up to 15 to 30 mins; format: functional; details: time min <=45; outline: as §1
[16] = molecular target: Cannabinoid receptor 2 (Homo sapiens) (UniProt P34972); assay: Inhibition of CB2 receptor (unknown origin) at 1 uM relative to control
Cannabinoid receptor 2 (Homo sapiens), sequence (P34972 whole entry): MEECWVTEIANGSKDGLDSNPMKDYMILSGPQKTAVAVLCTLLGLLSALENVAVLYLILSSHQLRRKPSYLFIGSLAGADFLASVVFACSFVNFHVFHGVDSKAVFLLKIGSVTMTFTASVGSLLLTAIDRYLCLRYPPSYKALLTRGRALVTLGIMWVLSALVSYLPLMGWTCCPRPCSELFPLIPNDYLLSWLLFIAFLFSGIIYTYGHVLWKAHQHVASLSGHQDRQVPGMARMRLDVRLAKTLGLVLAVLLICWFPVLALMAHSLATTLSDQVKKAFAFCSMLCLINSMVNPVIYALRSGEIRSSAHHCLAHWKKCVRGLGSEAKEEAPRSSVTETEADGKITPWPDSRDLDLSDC

[17] = molecular target: T1, 5-hydroxytryptamine receptor 1A (Homo sapiens) (UniProt P08908); assay: Inhibition of 5HT1A receptor (unknown origin) at 1 uM relative to control
T1 sequence (whole entry): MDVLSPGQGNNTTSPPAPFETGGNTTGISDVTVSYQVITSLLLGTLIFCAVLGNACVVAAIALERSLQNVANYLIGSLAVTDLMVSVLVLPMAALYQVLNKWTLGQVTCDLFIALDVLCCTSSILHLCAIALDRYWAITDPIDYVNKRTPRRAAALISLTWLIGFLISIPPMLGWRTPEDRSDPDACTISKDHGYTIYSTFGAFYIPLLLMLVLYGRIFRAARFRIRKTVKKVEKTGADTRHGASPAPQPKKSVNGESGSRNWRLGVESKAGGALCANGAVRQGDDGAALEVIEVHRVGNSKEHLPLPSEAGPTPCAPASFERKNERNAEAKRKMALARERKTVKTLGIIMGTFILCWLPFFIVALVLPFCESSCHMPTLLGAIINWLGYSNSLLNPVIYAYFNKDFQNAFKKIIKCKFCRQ

[18] = molecular target: 5-hydroxytryptamine receptor 2A (Homo sapiens) (UniProt P28223); assay: Inhibition of 5HT2A receptor (unknown origin) at 1 uM relative to control
5-hydroxytryptamine receptor 2A (Homo sapiens), sequence (P28223 whole entry): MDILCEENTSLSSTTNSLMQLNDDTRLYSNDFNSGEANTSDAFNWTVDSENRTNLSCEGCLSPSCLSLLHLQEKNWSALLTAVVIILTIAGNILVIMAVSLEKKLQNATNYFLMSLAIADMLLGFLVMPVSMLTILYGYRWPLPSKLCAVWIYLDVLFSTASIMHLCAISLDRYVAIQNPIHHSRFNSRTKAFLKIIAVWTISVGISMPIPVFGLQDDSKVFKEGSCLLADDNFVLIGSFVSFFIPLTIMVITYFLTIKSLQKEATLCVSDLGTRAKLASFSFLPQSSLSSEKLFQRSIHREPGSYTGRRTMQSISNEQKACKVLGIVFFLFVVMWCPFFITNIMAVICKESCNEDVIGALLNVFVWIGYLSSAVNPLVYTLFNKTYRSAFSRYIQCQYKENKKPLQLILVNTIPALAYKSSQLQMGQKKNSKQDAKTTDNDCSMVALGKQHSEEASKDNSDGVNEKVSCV

Mus musculus [19] = assay: Antiallodynic activity against formalin-induced nociceptive behavior in sc dosed ICR mouse assessed as licking/biting time pre-treated for 30 mins followed by formalin-stimulation and measured up to 15 to 30 mins; format: functional; details: dose 12.5-100 mg/kg, time min <=45; outline: as §1
[20] = molecular target: Sodium-dependent noradrenaline transporter (Homo sapiens) (UniProt P23975); assay: Inhibition of noradrenaline transporter (unknown origin) at 1 uM relative to control
Sodium-dependent noradrenaline transporter (Homo sapiens), sequence (P23975 whole entry): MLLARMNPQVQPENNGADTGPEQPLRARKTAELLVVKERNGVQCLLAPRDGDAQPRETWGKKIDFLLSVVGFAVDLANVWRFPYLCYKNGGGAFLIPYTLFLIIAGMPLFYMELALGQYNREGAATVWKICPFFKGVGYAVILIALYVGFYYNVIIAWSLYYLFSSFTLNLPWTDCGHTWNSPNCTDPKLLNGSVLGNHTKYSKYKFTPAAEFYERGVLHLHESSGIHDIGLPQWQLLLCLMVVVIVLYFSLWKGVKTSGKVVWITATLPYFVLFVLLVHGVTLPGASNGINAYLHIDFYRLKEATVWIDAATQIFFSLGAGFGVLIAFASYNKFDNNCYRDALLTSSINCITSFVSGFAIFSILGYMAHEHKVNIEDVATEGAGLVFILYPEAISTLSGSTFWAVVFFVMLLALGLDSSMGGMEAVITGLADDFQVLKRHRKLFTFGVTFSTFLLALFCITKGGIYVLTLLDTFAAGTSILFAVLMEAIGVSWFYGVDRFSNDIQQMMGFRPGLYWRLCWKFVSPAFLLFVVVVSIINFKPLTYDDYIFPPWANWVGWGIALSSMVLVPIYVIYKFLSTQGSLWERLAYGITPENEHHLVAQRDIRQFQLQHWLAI

[21] = Therapeutic index, ratio of LD50 for toxicity in ICR mouse to ED50 for antiallodynic activity against formalin-induced nociceptive behavior in ICR mouse; details: read-out: Ratio LD50/ED50
Outline: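 TI = LD50/ED50: LD50 from s.c. acute toxicity in mice, ED50 from phase II of formalin test (s.c. dosing 30 min before formalin, 12.5–100 mg/kg).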

Rattus norvegicus [22] = assay: Antinociceptive activity in CCI-induced Sprague-Dawley rat model of neuropathic pain assessed as paw withdrawal latency at 50 mg/kg, sc after 15 days; format: functional, organism-based; details: time 15.0 day
Mu-type opioid receptor = Mu-type opioid receptor (Cavia porcellus, UniProt P97266); assay: Displacement of [3H]DAMGO from mu opioid receptor in guinea pig brain membrane incubated for 2.5 hrs by scintillation counting method; format: cell membranes
Mu-type opioid receptor, sequence (P97266 whole entry): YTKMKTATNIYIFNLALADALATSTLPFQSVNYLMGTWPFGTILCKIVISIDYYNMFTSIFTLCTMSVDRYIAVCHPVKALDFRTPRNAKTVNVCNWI

SMILES: CCC(=O)N(CCN1CCC(Cc2ccccc2)CC1)c1cc(F)c(F)c(F)c1
- Ki [1]: 573 nM

SMILES: CCC(=O)N(CCN1CCC(Cc2ccccc2)CC1)c1ccc(OC)cc1
- Ki [1]: 1.5 nM

SMILES: CCC(=O)N(CCN1CCC(Cc2ccc(C)cc2)CC1)c1ccc(C)cc1
- Ki [1]: 29 nM

SMILES: CCC(=O)N(CCN1CCC(Cc2ccc(F)cc2)CC1)c1ccc(C)cc1
- Ki [1]: 2.4 nM

SMILES: CCC(=O)N(CCN1CCC(c2ccccc2)CC1)c1ccc(OC)cc1
- Ki [1]: 39 nM

SMILES: CCC(=O)N(CCc1ccccc1)CCN1CCC(Cc2ccccc2)CC1
- Ki [1]: 269 nM

SMILES: CCC(=O)N(CCN1CCC(Cc2ccc(F)cc2)CC1)c1ccc(OC)cc1
- inhibition (Homo sapiens [2]): 14.3%
- Time (Mus musculus [3]): 108 s
- ED50 (Rattus norvegicus [4]): 44.1 mg/kg
- LD50 at 24 h [5]: 397 mg/kg
- Time (Mus musculus [6]): 63 s
- inhibition (Homo sapiens [7]): 29.1%
- inhibition (Homo sapiens [8]): 24.7%
- Time (Mus musculus [9]): 21 s
- inhibition [10]: 10.9%
- inhibition [11]: 34.6%
- inhibition [12]: 20.8%
- Ki [1]: 1.86 nM
- Time (Mus musculus [13]): 201 s
- inhibition (Homo sapiens [14]): 45.9%
- Time (Mus musculus [15]): 41 s
- inhibition [16]: 32.6%
- inhibition [17]: 45.2%
- inhibition [18]: 43.6%
- Activity (Mus musculus [19]): Dose-dependent effect
- ED50 (Mus musculus [19]): 15.1 mg/kg
- inhibition [20]: 18.5%

SMILES: CCC(=O)N(CCN1CCC(Cc2ccccc2)CC1)C(C)c1ccccc1 (configuration not stated)
- Ki [1]: 17.4 nM

SMILES: CCC(=O)N(CCN1CCC(Cc2ccccc2)CC1)c1ncccc1F
- Ki [1]: 506 nM

SMILES: Cc1cc(OCCN2CCOCC2)nn1-c1ccc2ccccc2c1
- LD50 at 24 h [5]: 357 mg/kg
- Time (Mus musculus [6]): 273 s
- Activity (Mus musculus [9]): Active
- selectivity ratio [21]: 12
- Activity (Rattus norvegicus [22]): Active

SMILES: CCC(=O)N(CCN1CCC(Cc2ccccc2)CC1)c1ccc(C)cc1
- Ki [1]: 1.6 nM

SMILES: CCC(=O)N(CCN1CCC(Cc2ccccc2)CC1)Cc1ccccc1
- Ki [1]: 18.7 nM

SMILES: CCC(=O)N(CCN1CCC(Cc2ccc(C)cc2)CC1)c1ccc(OC)cc1
- Ki [1]: 35 nM

SMILES: CCC(=O)N(CCCN1CCC(Cc2ccccc2)CC1)c1ccc(OC)cc1
- Ki [1]: 2.2 nM

SMILES: CCC(=O)N(CCN1CCC(Cc2ccc(C)cc2)CC1)c1ccc(F)cc1
- Ki [1]: 47 nM

SMILES: CCC(=O)N(CCCCN1CCC(Cc2ccccc2)CC1)c1ccc(OC)cc1
- Ki [1]: 18 nM

SMILES: CCC(=O)N(CCN1CCC(Cc2ccccc2)CC1)c1cccc(C(F)(F)F)n1
- Ki [1]: 835 nM

SMILES: CCC(=O)N(CCN1CCC(Cc2ccccc2)CC1)c1ccccn1
- Ki [1]: 402 nM

SMILES: CCC(=O)N(CCN1CCC(Cc2ccc(F)cc2)CC1)c1ccc(F)cc1
- inhibition (Homo sapiens [2]): 20.5%
- LD50 at 24 h [5]: 416 mg/kg
- Time (Mus musculus [6]): 110 s
- inhibition (Homo sapiens [7]): 31.8%
- inhibition (Homo sapiens [8]): 39.9%
- Time (Mus musculus [9]): 36 s
- inhibition [10]: 44.6%
- inhibition [11]: 9.75%
- inhibition [12]: 17.4%
- Ki [1]: 1.3 nM
- inhibition (Homo sapiens [14]): 32.3%
- inhibition [16]: 19.9%
- inhibition [17]: 23%
- inhibition [18]: 34.4%
- inhibition [20]: 28.8%

SMILES: C[C@H]1[C@H]2Cc3ccc(O)cc3[C@@]1(C)CCN2CCc1ccccc1
- Ki (Mu-type opioid receptor): 55 nM

SMILES: CCC(=O)N(CCN1CCC(CCCc2ccccc2)CC1)c1ccc(OC)cc1
- Ki [1]: 893 nM

SMILES: C[C@@H]1[C@@H]2Cc3ccc(O)cc3[C@]1(C)CCN2CCc1ccccc1
- Ki (Mu-type opioid receptor): 0.2 nM

SMILES: CCC(=O)N(CCN1CCC(CCc2ccccc2)CC1)c1ccc(OC)cc1
- Ki [1]: 372 nM

SMILES: CCC(=O)N(CCCCCN1CCC(Cc2ccccc2)CC1)c1ccc(OC)cc1
- Ki [1]: 42 nM
